CHOP inhibitor: CHOP inhibition in unfolded protein response; inhibition, % at 10 µM; CHO-K1 CHOP-promoter luciferase, tunicamycin-induced, 15-18 h; 220,000 compounds, 3.8% hits;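 active = compounds that reduced the stress-induced luciferase reporter signal by more than about 70% of percent inhibition, limit read from the data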;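 also: 0% = tunicamycin plus vehicle and 100% = wells without tunicamycin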
Lmaj promast: inhibitors of Leishmania major promastigote growth. Leishmania major promastigotes, resazurin fluorescence viability. inhibition, % at 10 µM. 200,000 compounds, 9% hits; in the data active = inhibition above about 50%;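 also: promastigotes grown with compound for 44 hours at 28 °C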
b-catenin transl: beta-catenin nuclear translocation modulation; nuclear translocation activity, % at 5 µM; HeLa beta-catenin nuclear translocation, immunofluorescence imaging; AID 1665; 190,000 compounds, 0.3% hits;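 active = nuclear translocation activity above 50% at 5 µM, with a well cell count of 50 or more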;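 also: per-cell ratio of nuclear to cytoplasmic median beta-catenin stain intensity; plate controls were DMSO negative control for no effect and GSK-3 inhibitor IX positive control for full effect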
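Test system: human HeLa cell line; Doses: 5 µM primary, 0.02–20 µM confirmation; Incubation: 24 h compound exposure, 37°C; Detection: beta-catenin immunofluorescence imaging with DAPI; Read-out: beta-catenin nuclear/cytoplasmic ratio, % activation.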
Dynein cargo inh: dynein cargo transport inhibition | 3617.4 mouse cells, GR-EGFP nuclear translocation imaging; test concentration mostly 20 µM; stimulated with dexamethasone, 1 µM; stronger effect = lower value | AID 1381 | z-score, hits read low | 220,000 compounds, 0.47% hits;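 active = plate z-score of nuclear minus cytoplasmic receptor signal below a set negative limit, without overly bright fluorescence or cell loss, cut at about -3.5 in these data, passing the limit was not always enough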;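 also: z-score of nuclear minus cytoplasmic ring GR-EGFP intensity difference per well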
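Buffer or medium: tetracycline-free induction medium containing charcoal-stripped FBS / Reagent: dexamethasone agonist, 1.0 µM final, for 30 min / Technique: automated 10x imaging of fixed Hoechst-stained cells / Times: induction 48 h, compound 1 h, agonist 30 min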
MT stabilize HCS: microtubule stabilization, imaging screen; HeLa tubulin immunostaining HCS, 24 h; share of cells brighter than vehicle mean+2SD; 200,000 compounds, 0.83% hits; % tubulin-high responders, % at 10 µM; AID 2205;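 active = plate Z-score above 3 for both tubulin-high and condensed-nucleus cell shares, with cell loss under 80%, at 10 µM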;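 also: anti alpha tubulin signal scored within the nucleus-defined area of each cell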
Autophagy mod: alters autophagy in cells; calls only at 10 µM (by protocol); MEF GFP-LC3 puncta imaging; test concentration mostly 10 µM; 190,000 compounds, 0.98% hits;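 active = percentage of spot-positive cells more than 3 SD above its plate mean, without a fluorescence outlier flag or 80% toxicity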;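 also: spot-positive cell cutoff set from DMSO-treated cells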
Numbers without * were called inactive; i = inactive; . = no result given; + = active, no number. The list is not random: actives were taken first. Their share in the collection is about 12%.

SMILES	CHOP inhibitor	Lmaj promast	b-catenin transl	Dynein cargo inh	MT stabilize HCS	Autophagy mod
Nc1nnc(CC(=O)N/N=C/c2ccc(-c3ccccc3Cl)o2)s1	25.0	-4.3	0.6	0.0875	4.1	i
COc1ccc(/C=C/C(=O)NC(=S)NNC(=O)Cc2cccs2)cc1OC	50.9	98.6*	.	0.0432	2.8	i
CSc1nc2nc(-c3ccccc3)cc(C(F)(F)F)n2n1	-2.6	7.3	-4.1	2.64	4.3	i
COc1ccc(Cl)cc1NC(=O)C1(c2cccs2)CCOCC1	10.2	10.7	1.9	0.372	3.5	i
Cc1cccc(NC(=O)CCCN2C(=O)c3cccc4cccc(c34)C2=O)c1	24.4	-1.5	-1.2	0.967	2.7	i
O=C(CNCC1CCCCC1)Nc1ccc(OC(F)(F)F)cc1	90.6*	-9.0	-0.9	-0.882	2.4	i
COc1ccc2nc(N3C(=O)CC(Cc4ccc(C)cc4)C3=O)sc2c1 (stereo unspecified)	51.3	75.7*	-3.5	-0.0795	1.7	i
CCOC(=O)CC(Nc1nc(N2CCOCC2)nc(N2CCOCC2)n1)c1ccccc1Cl (stereo unspecified)	41.1	19.7	.	-0.958	5.1	i
CCNc1nc(OC)nc(SCC(N)=O)n1	7.8	-1.4	-3.5	0.0292	2.0	i
Cc1cc(N2CCN(C)CC2)nc2ccc(NC(=S)NCCN3CCc4ccccc4C3)cc12	-8.3	100.5*	-2.4	1.68	2.6	+
CC(C)NC(=O)NC(=O)COC(=O)c1ccc(OC(F)(F)F)cc1	84.3*	40.5	.	-0.08	3.1	i
COc1ccc(/C=N/Nc2ccc([N+](=O)[O-])cc2)cc1Cn1cc([N+](=O)[O-])cn1	61.2	-3.0	51.3*	-0.0672	9.1	i
Cc1ccc(C)c(C2=CSC3=NCCN23)c1	4.2	2.4	0.6	0.547	2.0	.
CCCCN(CCCC)C(=S)NC(=O)c1ccccc1Cl	-14.6	0.1	-3.4	-0.0588	2.9	i
O=[N+]([O-])c1cc(-c2nc3nc4ccccc4nc3n2CCc2ccccc2)cc([N+](=O)[O-])c1	65.8	60.7*	1.8	-0.217	4.1	i
O=S(=O)(NC1CCCCC1Nc1ccc(Cl)cc1)c1ccccc1 (stereo unspecified)	50.7	91.4*	-2.0	-0.85	2.4	i
CNC(=S)N1N=C(c2ccccc2)CC1c1ccc(OC)c(OC)c1 (stereo unspecified)	19.4	3.0	-0.7	0.476	4.9	i
O=C1Nc2ccccc2N(O)N1c1ccc(Cl)cc1	1.0	-7.8	1.3	0.817	4.0	i
CC(=O)Nc1ccc(Oc2nc(C)cc(C)n2)cc1	10.4	-3.4	4.4	-0.182	6.3	i
Cc1ccc(NC(=S)N(CCN(C)C)Cc2cc3cc(C)ccc3[nH]c2=O)cc1	-8.3	44.2	-0.2	2.1	2.4	i
C/C(=N\NC(=O)C(=O)Nc1cc(C)ccc1C)c1ccncc1	17.5	.	1.8	0.118	.	.
CC(C)CCN1CCN(Cc2ccc(Oc3ncccn3)cc2)CC1CCO (stereo unspecified)	14.1	-4.1	1.0	-0.417	2.8	+
O=C(Nc1ccc(N2CCCC2)c(Cl)c1)c1cccnc1	1.3	67.5*	-1.4	-1.05	2.9	i
CCN(CC)CCNc1ncnc2c1sc1nc(N3CCCC3)c3c(c12)CC(C)(C)OC3	21.9	100.5*	0.7	-1.24	2.2	i
CCC1=C(OC(=O)N(CC)CC)N2C(=O)OC(=NCC3CC3)[C@]2(Cc2ccccc2)[C@H]2C1=CC[C@H]1C(=O)N(CC)C(=O)[C@H]12	9.1	.	-2.0	0.172	.	.
SMILES	CHOP inhibitor	Lmaj promast	b-catenin transl	Dynein cargo inh	MT stabilize HCS	Autophagy mod
CSc1nc2ccc3nc(NC(=O)C4COc5ccccc5O4)sc3c2s1 (stereo unspecified)	49.8	78.5*	-0.9	0.135	8.5	.
COc1ccc(C2CC(c3ccccc3)=NN2C(=S)Nc2ccccc2)cc1 (stereo unspecified)	-1.0	36.6	-3.1	0.136	2.1	i
Cc1ccnc(NS(=O)(=O)c2ccc(NC(=O)c3c(-c4ccccc4Cl)noc3C)cc2)n1	29.2	2.4	-0.3	-0.316	2.9	i
Cc1cc(OC(C)C)nc(NCc2ccccc2)n1	24.4	24.8	2.2	0.739	5.3	i
CCOc1cc(/C=C(\C#N)c2[nH]nc(N)c2C#N)ccc1O	26.9	67.2*	.	0.11	2.4	i
N#CC1=C(N)N(c2ncn[nH]2)C2=C(C(=O)CCC2)C1c1ccccc1 (stereo unspecified)	9.6	-7.1	-2.7	0.0356	2.4	i
Cn1cc(Cl)c(C(=O)OCC(=O)Nc2nc(-c3ccc(Br)cc3)cs2)n1	-7.8	100.0*	.	0.256	0.8	i
CCc1cc(-c2[nH]ncc2-c2ccc3c(c2)OCO3)c(O)cc1O	47.9	-2.0	-0.3	-1.16	4.4	i
COc1ccc2[nH]c(=O)c(CN(Cc3nnnn3Cc3ccco3)C3CCCCC3)cc2c1	2.8	28.2	-0.7	-1.55	3.0	i
O=C(O)c1cccc(N/N=C/c2cccs2)c1	84.4*	34.4	-1.4	1.25	4.9	i
O=C(Nc1ccc(N2CCCCC2)c(Cl)c1)c1cccnc1	.	12.7	-7.2	-0.896	1.2	i
CSc1cccc(NC(=O)Cc2ccccc2[N+](=O)[O-])c1	10.6	6.6	5.5	0.064	2.0	i
COc1ccc(CCNC(=O)c2cc(-c3ccccn3)nc3c(Cl)cccc23)cc1OC	17.1	9.6	-3.4	2.11	1.4	i
CCCN(CC(=O)Nc1ccc(C)cc1Br)CC(=O)Nc1ccc(F)c(F)c1F	72.0*	4.2	1.4	-0.522	6.5	i
OCCC1CN(Cc2nc(-c3ccccc3)cs2)CCN1CCc1ccccc1 (stereo unspecified)	24.8	86.7*	0.5	-0.319	3.7	i
COc1cccc(OCCOCCN(C)CCO)c1	-9.6	-2.4	0.0	0.43	6.6	i
COc1ccc(N2CCN(C(=O)c3ccc(Cn4c(=S)[nH]c5ccc(N6CCOCC6)cc5c4=O)cc3)CC2)cc1	50.0	91.2*	3.3	-0.741	2.1	i
Cc1cc(Cl)c(OCCCSc2nc(C)cc(=O)[nH]2)c(Br)c1	85.5*	-8.2	.	-0.871	2.1	i
CCN(CC)CCn1c(SCC(=O)NCCC2=CCCCC2)nc2c(sc3ccccc32)c1=O	40.1	67.9*	-2.1	-0.493	2.1	i
COc1ccc(CN(Cc2ccc(C(=O)O)cc2)C(=S)Nc2ccc(C)cc2)cc1OC	-15.6	-0.9	0.2	1.62	4.6	i
Cc1oc(-c2ccccc2)cc1C(=O)Nc1ccccc1	31.9	-0.1	1.9	-0.554	1.7	i

Assay outcomes: PubChem BioAssay, several laboratories
